The test system of assay [1] is P388. The assay can be described thus: In vivo maximum increase in lifespan produced in mice bearing ip P388 leukemia. The note with it: Mus musculus. The class given is functional, organism-based. In a few lines: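 B6D2F1 mice were inoculated ip with 10⁶ P388 leukemia cells. Complexes in DMA or ethanol plus saline (Cremophor-EL if precipitating) were given ip in 0.5 mL on days 1–5, starting 24 h after inoculation, at five log-spaced doses. Untreated and cisplatin controls were included. Mice were monitored daily for 45 days. ILS = % increase in median survival versus untreated controls, at MTD; >30% counted as active.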

The subject of assay [2] is P388. The assay is described as follows: In vivo maximally tolerated dose for B6D2F1 mice on an ip P388 leukemia every day for 5 days regimen. In kind it is functional, organism-based. The note with it: Mus musculus. In a few lines: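 B6D2F1 mice inoculated ip with 10⁶ P388 leukemia cells. Complex in DMA or ethanol plus saline, with Cremophor-EL if needed, 0.5 mL, freshly made. Given ip days 1–5 starting 24 h after inoculation, at five log-spaced doses to find the MTD. Groups of six; untreated and cisplatin controls. Mortality checked daily for 45 days; end points MST and ILS.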

In assay [3] the test system is B16. The assay is described as follows: In vitro concentration which inhibits cloning efficiency of B16 melanoma cells by 50% on a 2-h exposure was determined. The class given is functional, cell-based, Mus musculus. In a few lines:
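Clonogenic assay with B16 melanoma cells grown in monolayer culture. Cells were exposed to drug for 2 h, either in medium containing 10% fetal calf serum or in serum-free medium, and then cloned. IC50 is the concentration cutting cloning efficiency by 50%.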

The test system of assay [4] is B16. The assay is described as follows: (§1) In vivo maximum increase in lifespan produced in mice bearing ip B16 melanoma implanted tumor. The class given is functional, organism-based. Conditions: Mus musculus. In a few lines: (§2)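 M5076 sarcoma or B16 melanoma was maintained by serial transplantation in syngeneic mice and implanted ip. B6D2F1 mice received complexes ip daily for 10 days at five log-spaced doses encompassing the MTD. Activity was scored as increase in median lifespan versus untreated controls, at MTD; >25% ILS counted as active.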

Assay [5] has as its system Mus musculus. The assay is described as follows: In vivo maximally tolerated dose for B6D2F mice on an every day ip for 10 days regimen. The class given is functional, organism-based. In a few lines:
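B6D2F1 mice with ip-implanted M5076 reticulum cell sarcoma or B16 melanoma, kept by serial transplant in syngeneic mice. Complex dissolved in minimal DMA or ethanol plus equal saline, with Cremophor-EL if it precipitated. Made just before use and given ip daily for 10 days at five log-spaced doses spanning the MTD. Activity judged by median lifespan prolongation.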

The subject of assay [6] is M5076. The assay can be described thus: In vivo maximum increase in lifespan produced in mice bearing M5076 reticulum cell sarcoma implanted tumor. In kind it is functional. The note with it: Mus musculus. In a few lines:
as §2

Assay [7] is described as follows: as §1. The class given is organism-based. In a few lines: as §2

Broadly, the ILS is how much longer treated animals lived than controls. As for “Bis [1,2-bis(diphenylphosphino)ethane] gold (I) 2-hydroxy-1-ethane sulphonate”, the ILS in assay [1] was determined as 78%. In assay [2], this substance had an MTD (uM day-1 kg-1) of 2.

Regarding “Bis [1,2-bis(diphenylphosphino)ethane] gold (I) Bromide Hydrate”, the ILS in assay [1] stood at 83%. The substance further returned an MTD (uM day-1 kg-1) in assay [2] of 2.

A word on the IC50: it is the concentration needed to halve the response being measured. On to “Bis [1,2-bis(diphenylphosphino)ethane] gold (I) Chloride Hydrate [listing 1 of 2 here]”, for which the IC50 in assay [3] was 4.5 µM.

Consider “Bis [1,2-bis(diphenylphosphino)ethane] gold (I) Chloride Hydrate [listing 2 of 2 here]”, for which the ILS was found to be 38% in assay [4], 83% in assay [1] and 57% in assay [6]. For the same substance, the MTD (uM day-1 kg-1) in assay [5] was found to be 2; in assay [2] it was 3.

With “Bis [1,2-bis(diphenylphosphino)ethane] gold (I) Iodide Hydrate”, the ILS amounted to 150% in assay [1] and 52% in assay [6]. Also, the MTD (uM day-1 kg-1) in assay [5] and in assay [2] was 2 each time.

As for “Bis [1,2-bis(diphenylphosphino)ethane] gold (I) Methanesulfonate”, in assay [1], the ILS was 81%. The MTD (uM day-1 kg-1) in assay [2] came out at 2.

Consider “Bis [1,2-bis(diphenylphosphino)ethane] gold (I) Nitrate [listing 1 of 2 here]”, for which, in assay [3], half-maximal inhibition (IC50) required 4 µM.

With “Bis [1,2-bis(diphenylphosphino)ethane] gold (I) Nitrate [listing 2 of 2 here]”, the ILS in assay [1] worked out at 90%. The MTD (uM day-1 kg-1) in assay [2] is 3.

Turning to “Bis [1,2-bis(diphenylphosphino)ethene] gold (I) Chloride [listing 1 of 2 here]”, the IC50 in assay [3] came out at 2 µM.

Regarding “Bis [1,2-bis(diphenylphosphino)ethene] gold (I) Chloride [listing 2 of 2 here]”, the ILS in assay [1] is 92%; in assay [7], 35%; in assay [6], 69%. Moreover, the MTD (uM day-1 kg-1) in assay [5] and in assay [2] was 2 throughout.

“Bis [1,2-bis(diphenylphosphino)propane] gold (I) Chloride [listing 1 of 2 here]” gave an IC50 in assay [3] of 0.6 µM.

“Bis [1,2-bis(diphenylphosphino)propane] gold (I) Chloride [listing 2 of 2 here]”: the increase in lifespan (ILS) turned out to be 89% in assay [1], 34% in assay [7] and 116% in assay [6]. Moreover, the MTD (uM day-1 kg-1) came to 2 in assay [5] and 3 in assay [2].

Take “Bis [1,2-bis(dipyridine-2-ylphosphino)ethane] gold (I) Chloride Hydrate; chloride”: the ILS was found to be 75% in assay [1] and 43% in assay [7]. For the same substance, the MTD (uM day-1 kg-1) in assay [5] and in assay [2] was 8 in each case.

For “Bis [1,2-bis(dipyridine-4-ylphosphino)ethane] gold (I) Chloride Hydrate; chloride”, the MTD (uM day-1 kg-1) in assay [5] turned out to be 4; in assay [2], 6.

As to “Bis [1,2-bis[bis(3-fluorophenyl)phosphino)ethane] gold (I) Chloride”, in assay [1], the ILS turned out to be 55%. Further, the MTD (uM day-1 kg-1) in assay [2] is 10.

“Bis [1,2-bis[bis(4-fluorophenyl)phosphino)ethane] gold (I) Chloride” yielded an ILS in assay [1] of 50%. This substance displayed an MTD (uM day-1 kg-1) in assay [2] of 3.

Regarding “Bis [1,2-bis[bis(5-H-dibenzophospholyl)ethane] gold (I) Nitrate”, the ILS in assay [1] is 61%. The substance further returned an MTD (uM day-1 kg-1) in assay [2] of 4.

The substance “Bis [1-dipphenyl,2-phenylmethylphosphino)ethane] gold (I) Chloride Hydrate; chloride” gave an ILS in assay [1] of 65%. Also, the MTD (uM day-1 kg-1) came out at 2 in assay [5] and 3 in assay [2].

Regarding “Bis [(1-diphenylphosphino, 2-diethyl) ethane] gold (I) Chloride [listing 1 of 2 here]”, the IC50 in assay [3] amounted to 5 µM.

For the substance “Bis [(1-diphenylphosphino, 2-diethyl) ethane] gold (I) Chloride [listing 2 of 2 here]”, the increase in life span (ILS) came to 54% in assay [1] and 46% in assay [6]. Moreover, the MTD (uM day-1 kg-1) in assay [5] is 2; in assay [2], 4.

On to CISPLATIN, for which the figures for the increase in lifespan (ILS) in assay [1], in assay [7] and in assay [6] were 125%, 75% and 103%, respectively. In addition, the values for the MTD (uM day-1 kg-1) in assay [5] and in assay [2] were 5 and 7, respectively.

(Values after ChEMBL document CHEMBL1124764, “Cytotoxicity and antitumor activity of some tetrahedral bis(diphosphino)gold(I) chelates” (J Med Chem, 1990).)
